Converted amounts (≈) assume the structure as drawn.
How the values were obtained:
[1] = system: Enterococcus faecalis; test: Antibacterial activity against vancomycin-resistant Enterococcus faecalis NCTC 12201 after 20 hrs by broth microdilution method; format: functional; settings: NCTC 12201, 20 h
Procedure, shortened: (§1)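 Broth microdilution in Tryptic Soy Broth; growth read as OD600 after 20 h. MIC taken as the lowest drug concentration giving OD600 below 0.1. Run in triplicate.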

[2] = system: Pseudomonas aeruginosa; test: Antibacterial activity against Pseudomonas aeruginosa PAO1 after 20 hrs in the presence of Pa-beta-N and magnesium ions by broth microdilution method; format: functional; settings: PAO1, 20 h
Procedure, shortened: (§2)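 Broth microdilution in Tryptic Soy Broth, done in triplicate. Growth was read as OD600 after 20 h. MIC is the lowest drug concentration giving OD600 below 0.1.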

[3] = system: Acinetobacter baumannii; test: Antibacterial activity against Acinetobacter baumannii ATCC 17978 after 20 hrs in the presence of Pa-beta-N and magnesium ions by broth microdilution method; format: functional; settings: ATCC 17978, 20 h; procedure, shortened: as §2
[4] = system: Pseudomonas aeruginosa; test: Antibacterial activity against Pseudomonas aeruginosa NCTC 13437 after 20 hrs by broth microdilution method; format: functional; settings: NCTC 13437, 20 h; procedure, shortened: as §2
[5] = system: Acinetobacter baumannii; test: Ratio of MIC for Acinetobacter baumannii AYE in absence of Pa-beta-N to MIC for Acinetobacter baumannii AYE in presence of Pa-beta-N; format: functional
Procedure, shortened: (§3)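 Both MICs were by TSB broth microdilution, with an OD600 <0.1 cutoff at 20 h.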

[6] = system: Enterococcus faecalis; test: Bactericidal activity against vancomycin-resistant Enterococcus faecalis NCTC 12201 assessed as time required to kill bacteria by >6 log10CFU/ml at 4 times MIC by Miles Misra dilution method; format: functional
Procedure, shortened: (§4)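 Flasks of TSB inoculated at ~10^6 cfu/mL, compound added at 4 × MIC, shaken at 200 rpm and 37 °C. Samples taken at 1, 2, 4, 6 and 24 h and plated by Miles Misra dilution for CFU/mL. Bactericidal means a loss of >3 log CFU/mL. Three independent repeats, error bars SD.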

[7] = system: Klebsiella pneumoniae; test: Ratio of MIC for Klebsiella pneumoniae NCTC 13368 in absence of PMBN to MIC for Klebsiella pneumoniae NCTC 13368 in presence of PMBN; format: functional
Procedure, shortened: (§5)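 Fold change: MIC without divided by MIC with 30 μg/mL PMBN. Both MICs were by TSB broth microdilution, with an OD600 <0.1 cutoff at 20 h.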

[8] = system: Pseudomonas aeruginosa; test: Ratio of MIC for Pseudomonas aeruginosa PAO1 in absence of PMBN to MIC for Pseudomonas aeruginosa PAO1 in presence of PMBN; format: functional; procedure, shortened: as §5
[9] = system: Enterococcus faecium; test: Antibacterial activity against vancomycin-resistant Enterococcus faecium NCTC 12204 after 20 hrs by broth microdilution method; format: functional; settings: NCTC 12204, 20 h; procedure, shortened: as §1
[10] = system: Klebsiella pneumoniae; test: Antibacterial activity against Klebsiella pneumoniae M6 after 20 hrs in the presence of PMBN by broth microdilution method; format: functional; settings: M6, 20 h; procedure, shortened: as §2
[11] = system: Acinetobacter baumannii; test: Ratio of MIC for Acinetobacter baumannii ATCC 17978 in absence of Pa-beta-N to MIC for Acinetobacter baumannii ATCC 17978 in presence of Pa-beta-N; format: functional; procedure, shortened: as §3
[12] = Stabilization of FAM/TAMRA-labeled AT-rich DNA duplex (unknown origin) assessed as change in melting temperature at 1 uM by FRET-based assay
Procedure, shortened: (§6)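 FRET melting of a FAM/TAMRA-labelled AT-rich oligonucleotide, 400 nM working solution in 50 mM potassium, 50 mM cacodylate, pH 7.4. DNA was annealed at 85 °C for 6 min, then held at 25 °C for 5 h, and mixed 1:1 with sample. Fluorescence was read every 0.5 °C from 30 to 100 °C, with a 30 s hold per step. ΔTm is measured against the blank, in triplicate.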

[13] = system: Pseudomonas aeruginosa; test: Antibacterial activity against Pseudomonas aeruginosa PAO1 after 20 hrs in the presence of PMBN by broth microdilution method; format: functional; settings: PAO1, 20 h; procedure, shortened: as §2
[14] = Stabilization of FAM/TAMRA-labeled AT-rich DNA duplex (unknown origin) assessed as change in melting temperature at 5 uM by FRET-based assay; procedure, shortened: as §6
[15] = system: Staphylococcus aureus; test: Antibacterial activity against methicillin-resistant Staphylococcus aureus MRSA252 after 20 hrs by broth microdilution method; format: functional; settings: MRSA252, 20 h; procedure, shortened: as §1
[16] = system: Pseudomonas aeruginosa; test: Ratio of MIC for Pseudomonas aeruginosa NCTC 13437 in absence of PMBN to MIC for Pseudomonas aeruginosa NCTC 13437 in presence of PMBN; format: functional; procedure, shortened: as §5
[17] = system: Acinetobacter baumannii; test: Antibacterial activity against Acinetobacter baumannii ATCC 17978 after 20 hrs in the presence of PMBN by broth microdilution method; format: functional; settings: ATCC 17978, 20 h; procedure, shortened: as §2
[18] = system: Staphylococcus aureus; test: Bactericidal activity against methicillin-resistant Staphylococcus aureus EMRSA-15 assessed as time required to kill bacteria by >6 log10CFU/ml at 4 times MIC by Miles Misra dilution method; format: functional; procedure, shortened: as §4
[19] = Cytotoxicity against human HeLa cells assessed as cell viability at 25 uM after 24 hrs by MTT assay; format: cell-based; settings: read-out: Activity
Procedure, shortened: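 HeLa cells, 10000 per well, were grown at 37 °C in 5% CO2 and allowed to settle for 24 h. Compound was then added in triplicate for 24 h of continuous exposure. Viability was read by MTT colorimetry, with absorbance at 570 nm.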

[20] = system: Acinetobacter baumannii; test: Antibacterial activity against Acinetobacter baumannii AYE after 20 hrs in the presence of PMBN by broth microdilution method; format: functional; procedure, shortened: as §2
[21] = system: Acinetobacter baumannii; test: Antibacterial activity against Acinetobacter baumannii ATCC 17978 after 20 hrs by broth microdilution method; format: functional; settings: ATCC 17978, 20 h; procedure, shortened: as §2
[22] = system: Klebsiella pneumoniae; test: Ratio of MIC for Klebsiella pneumoniae NCTC 13368 in absence of Pa-beta-N to MIC for Klebsiella pneumoniae NCTC 13368 in presence of Pa-beta-N; format: functional; procedure, shortened: as §3
[23] = system: Klebsiella pneumoniae; test: Antibacterial activity against Klebsiella pneumoniae NCTC 13368 after 20 hrs in the presence of Pa-beta-N and magnesium ions by broth microdilution method; format: functional; settings: NCTC 13368, 20 h; procedure, shortened: as §2
[24] = system: Acinetobacter baumannii; test: Antibacterial activity against Acinetobacter baumannii AYE after 20 hrs by broth microdilution method; format: functional; procedure, shortened: as §2
[25] = system: Pseudomonas aeruginosa; test: Antibacterial activity against Pseudomonas aeruginosa PAO1 after 20 hrs by broth microdilution method; format: functional; settings: PAO1, 20 h; procedure, shortened: as §2
[26] = system: Staphylococcus aureus; test: Antibacterial activity against methicillin-sensitive Staphylococcus aureus ATCC 9144 after 20 hrs by broth microdilution method; format: functional; settings: ATCC 9144, 20 h; procedure, shortened: as §2
[27] = system: Acinetobacter baumannii; test: Ratio of MIC for Acinetobacter baumannii ATCC 17978 in absence of PMBN to MIC for Acinetobacter baumannii ATCC 17978 in presence of PMBN; format: functional; procedure, shortened: as §5
[28] = system: Klebsiella pneumoniae; test: Antibacterial activity against Klebsiella pneumoniae NCTC 13368 after 20 hrs by broth microdilution method; format: functional; settings: NCTC 13368, 20 h; procedure, shortened: as §2
[29] = system: Klebsiella pneumoniae; test: Ratio of MIC for Klebsiella pneumoniae M6 in absence of PMBN to MIC for Klebsiella pneumoniae M6 in presence of PMBN; format: functional; procedure, shortened: as §5
[30] = system: Staphylococcus aureus; test: Inhibition of Staphylococcus aureus DNA gyrase assessed as reduction in pNO1 supercoiling at 0.5 ug/mL by fluorescent dye-based assay
Procedure, shortened: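 Supercoiling plate assay run per the kit instructions. S. aureus gyrase was incubated with compound and plasmid pNO1. Negatively supercoiled plasmid was captured by a triplex-forming oligonucleotide, stained with a fluorescent dye and read by fluorescence (excitation 485 nm). Percent inhibition was reported.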

[31] = system: Klebsiella pneumoniae; test: Ratio of MIC for Klebsiella pneumoniae M6 in absence of Pa-beta-N to MIC for Klebsiella pneumoniae M6 in presence of Pa-beta-N; format: functional; procedure, shortened: as §3
[32] = system: Pseudomonas aeruginosa; test: Antibacterial activity against Pseudomonas aeruginosa NCTC 13437 after 20 hrs in the presence of PMBN by broth microdilution method; format: functional; settings: NCTC 13437, 20 h; procedure, shortened: as §2
[33] = system: Acinetobacter baumannii; test: Antibacterial activity against Acinetobacter baumannii AYE after 20 hrs in the presence of Pa-beta-N and magnesium ions by broth microdilution method; format: functional; procedure, shortened: as §2
[34] = system: Pseudomonas aeruginosa; test: Antibacterial activity against Pseudomonas aeruginosa NCTC 13437 after 20 hrs in the presence of Pa-beta-N and magnesium ions by broth microdilution method; format: functional; settings: NCTC 13437, 20 h; procedure, shortened: as §2
[35] = system: Klebsiella pneumoniae; test: Antibacterial activity against Klebsiella pneumoniae NCTC 13368 after 20 hrs in the presence of PMBN by broth microdilution method; format: functional; settings: NCTC 13368, 20 h; procedure, shortened: as §2
[36] = system: Pseudomonas aeruginosa; test: Ratio of MIC for Pseudomonas aeruginosa NCTC 13437 in absence of Pa-beta-N to MIC for Pseudomonas aeruginosa NCTC 13437 in presence of Pa-beta-N; format: functional; procedure, shortened: as §3
[37] = system: Enterococcus faecalis; test: Antibacterial activity against vancomycin-sensitive Enterococcus faecalis NCTC 775 after 20 hrs by broth microdilution method; format: functional; settings: NCTC 775, 20 h; procedure, shortened: as §2
[38] = system: Acinetobacter baumannii; test: Ratio of MIC for Acinetobacter baumannii AYE in absence of PMBN to MIC for Acinetobacter baumannii AYE in presence of PMBN; format: functional; procedure, shortened: as §5
[39] = system: Klebsiella pneumoniae; test: Antibacterial activity against Klebsiella pneumoniae M6 after 20 hrs by broth microdilution method; format: functional; settings: M6, 20 h; procedure, shortened: as §2
[40] = system: Staphylococcus aureus; test: Antibacterial activity against methicillin-resistant Staphylococcus aureus EMRSA-15 after 20 hrs by broth microdilution method; format: functional; settings: EMRSA-15, 20 h; procedure, shortened: as §1
[41] = system: Klebsiella pneumoniae; test: Antibacterial activity against Klebsiella pneumoniae M6 after 20 hrs in the presence of Pa-beta-N and magnesium ions by broth microdilution method; format: functional; settings: M6, 20 h; procedure, shortened: as §2

SMILES: Cc1nc2ccc(C(=O)Nc3cccc(-c4ccc(-n5c(C)nc6cc(C(=O)NCCCN(C)C)ccc65)nc4)c3)cc2[nH]1
- MIC [1]: 0.25 µg/mL (≈ 0.426 µM)
- MIC [2]: > 32 µg/mL
- MIC [3]: 8 µg/mL
- MIC [4]: > 32 µg/mL
- Ratio [5]: 2 - 4
- Time [6]: 2 h
- Ratio [7]: 4
- Ratio [8]: >16
- MIC [9]: 0.5 µg/mL (≈ 0.852 µM)
- MIC [10]: 8 µg/mL
- Ratio [11]: 2 - 4
- deltaTm [12]: 0.4 °C
- MIC [13]: 4 µg/mL
- deltaTm [14]: 2.1 °C
- MIC [15]: 2 µg/mL (≈ 3.41 µM)
- Ratio [16]: >16
- MIC [17]: 8 µg/mL
- Time [18]: 2 h
- viability at 24 h, 25 µM [19]: > 98%
- MIC [20]: 8 µg/mL
- MIC [21]: 16 µg/mL (≈ 27.3 µM)
- Ratio [22]: 2 - 4
- MIC [23]: 32 µg/mL
- MIC [24]: 16 µg/mL (≈ 27.3 µM)
- MIC [25]: > 32 µg/mL
- MIC [26]: 0.25 µg/mL (≈ 0.426 µM)
- Ratio [27]: 2
- MIC [28]: > 32 µg/mL
- Ratio [29]: 4
- inhibition [30]: 65.2%
- Ratio [31]: >=4
- MIC [32]: 4 µg/mL
- MIC [33]: 8 µg/mL
- MIC [34]: 16 to 32 µg/mL
- MIC [35]: 16 µg/mL
- Ratio [36]: 2 - 4
- MIC [37]: 0.5 µg/mL (≈ 0.852 µM)
- Ratio [38]: 2
- MIC [39]: 32 µg/mL (≈ 54.5 µM)
- MIC [40]: 0.5 µg/mL (≈ 0.852 µM)
- MIC [41]: 8 µg/mL

Source: ChEMBL document CHEMBL4011643, “Triaryl Benzimidazoles as a New Class of Antibacterial Agents against Resistant Pathogenic Microorganisms” (J Med Chem, 2017)
